Test [1] has as its system Breast cancer cell line. The test can be described thus: Synergistic antitumor activity against human reimplanted CRCM404 negative breast cancer cells orthotopically xenografted in NSG mouse model of PDX assessed as reduction tumor volume at 50 mg/kg, ip 5 out of 7 for 2 weeks cotreated with salinomycin by limiting dilation analysis. The class given is functional, organism-based. On the technique in general: In xenograft studies the graft and the host belong to different species.

A short description of test [2]: Antitumor activity against human S68 cells assessed as K-score by measuring ALDHbr cells by LSR2 cytometer. The class given is functional. In a few lines: (§1)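 Cell lines exposed for 72 h in adherent culture to a range of concentrations centred on the MTS-derived IC50. ALDHbr proportion measured by ALDEFLUOR flow cytometry (LSR2). K-score is the linear regression coefficient, on log10-transformed doses, between the untreated condition and the dose predicted to give a 50% decrease or increase in ALDHbr proportion versus control.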

For test [3], the system named is SUM-159-PT. The test can be described thus: Induction of apoptosis in human SUM159 cells expressing ALDHbr upto 100 uM incubated for 72 hrs by ALDEFLUOR/YO-PRO-3/ Hoechst 33342 staining based high content imaging microscopic analysis. The class given is functional, cell-based. The essentials: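 SUM159 at 3,000 cells/well on collagen plates, dosed at 6, 24 and 48 h post-seeding; 0.1% DMSO negative control, cisplatin positive control. At 72 h stained 30 min at 37°C with ALDEFLUOR, YO-PRO-3 and Hoechst 33342, then imaged ice-cold. YO-PRO-3-positive nuclei (above untreated signal) counted over total cells, per ALDHbr/ALDH- subpopulation; n = 6.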

For test [4], the system named is Breast cancer cell line. The test can be described thus: Synergistic antitumor activity against human CRCM404 negative breast cancer cells xenografted in NSG mouse model of PDX assessed as reduction metastasis formation in liver at 50 mg/kg, ip 5 out of 7 for 2 weeks cotreated with salinomycin. The format is functional, organism-based. The essentials:
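Luciferase-expressing PDX cells sorted H2Kd⁻ and viable, 100,000 in 100 μl PBS injected in NSG tail vein. From the next day, salinomycin 3 mg/kg i.p. daily and/or JQ1 50 mg/kg i.p. 5 of 7 days for 2 weeks. Lungs and liver imaged by bioluminescence after i.p. luciferin 30 mg/kg; normalised photon flux; 10 mice/group; Wilcoxon test.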

In test [5] the test system is SUM149PT. The test can be described thus: Synergistic anticancer activity against human SUM149 cells assessed as decrease in docetaxel induced ALDHbr cells at 62 nM in presence of salinomycin by LSR2 cytometer analysis. The class given is functional, cell-based. In a few lines:
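SUM159 or SUM149 cells treated 72 h in adherent conditions; docetaxel combined with other drugs at 2 nM; combination doses chosen from synergy distributions (Sal/JQ1 62 nM/62 nM). ALDEFLUOR staining with DEAB control, flow cytometry on LSR2. n = 8; Student's t-test; mean ± SD.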

The subject of test [6] is Breast cancer cell line. The test can be described thus: Synergistic antitumor activity against human CRCM404 negative breast cancer cells orthotopically xenografted in NSG mouse model of PDX assessed as reduction in tumor volume at 50 mg/kg, ip 5 out of 7 for 2 weeks cotreated with salinomycin. The format is functional, organism-based. In a few lines:
(§2)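 Orthotopic PDX in NSG mice, 100,000 cells per fat pad, two pads per mouse; treatment from ~80 mm³ tumours with salinomycin i.p. 3 mg/kg daily 14 days, JQ1 i.p. 50 mg/kg 5 of 7 days for 2 weeks, or combination, against placebo DMSO/HPCD 10% (1:9). Tumour growth monitored; n = 10 tumours per group.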

In test [7] the test system is SUM149PT. Nature of the test: Anticancer activity against human SUM149 cells assessed as ALDHbr cells at 1 mM by LSR2 cytometer (reference value: 4.8%). The format is functional. The arrangement: dose or concentration left out as unconfirmed.
For test [8], the system named is Breast cancer cell line. Nature of the test: Antitumor activity against human CRCM434 negative breast cancer cells orthotopically xenografted in NSG mouse model of PDX assessed as reduction in tumor volume at 50 mg/kg, ip 5 out of 7 for 2 weeks. The format is functional, organism-based. In a few lines:
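Chemo-naïve triple-negative PDX cells injected at 100,000 per fat pad, two fat pads per NSG mouse. At ~80 mm³ tumours, mice received i.p. 3 mg/kg daily for 14 days or 50 mg/kg 5 of 7 days for 2 weeks; placebo was DMSO/HPCD 10% (1:9). Five mice (10 tumours) per group. Tumour growth monitored; after 2 weeks tumours dissociated, mouse cells excluded via anti-H2Kd, ALDHbr measured by ALDEFLUOR flow cytometry and normalised to vehicle.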

Test [9] relates to Breast cancer cell line. The test can be described thus: Synergistic antitumor activity against human CRCM434 negative breast cancer cells orthotopically xenografted in NSG mouse model of PDX assessed as reduction ALDHbr cells at 50 mg/kg, ip 5 out of 7 for 2 weeks cotreated with salinomycin by LSR2 cytometer analysis. The format is functional.
Test [10] relates to Breast cancer cell line. Nature of the test: Antitumor activity against human reimplanted CRCM404 negative breast cancer cells orthotopically xenografted in NSG mouse model of PDX assessed as reduction tumor volume at 50 mg/kg, ip 5 out of 7 for 2 weeks by limiting dilation analysis. The class given is functional, organism-based. The essentials: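 After 2 weeks of i.p. treatment (3 mg/kg daily or 50 mg/kg 5 of 7 days), dissociated PDX tumour cells reimplanted into secondary NSG mice at 50, 500 or 5,000 cells. A mouse counted as tumour-bearing once a tumour reached 10 mm. bCSC frequency per 10,000 cells estimated by ELDA; pairwise chi-square test.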

Test [11] has as its system SUM149PT. Nature of the test: Anticancer activity against human SUM149 cells assessed as ALDHbr cells at 10 uM by LSR2 cytometer (reference value: 4.8%). The class given is functional.
Test [12] is described as follows: Antitumor activity against human BrCa-MZ-01 cells assessed as K-score by measuring ALDHbr cells by LSR2 cytometer. The format is functional. The essentials:
as §1

For test [13], the system named is SUM-159-PT. The test can be described thus: Synergistic anticancer activity against human SUM159 cells assessed as decrease in docetaxel induced primary tumor sphere formation at 62 nM incubated for 72 hrs in presence of salinomycin by Extreme limiting dilution analysis. The format is functional, cell-based. The essentials: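 72 h adherent pretreatment (Sal/JQ1 62 nM/62 nM; docetaxel added at 2 nM where used), then single cells plated in ultra-low attachment 96-well plates in serum-free mammary epithelium basal medium at 25/10/5/3/2/1 cells/well (18–36 wells/condition). Wells with ≥1 sphere after 10 days scored positive; sphere-forming frequency by ELDA. Secondary spheres from dissociated primary spheres. n = 4; pairwise chi-square.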

For test [14], the system named is SUM-159-PT. Nature of the test: Antitumor activity against human SUM159 cells assessed as K-score by measuring ALDHbr cells by LSR2 cytometer. The class given is functional. In a few lines:
as §1

In test [15] the test system is SUM-159-PT. Nature of the test: Synergistic apoptosis in human SUM159 cell expressing ALDH at 500 nM incubated for 72 hrs in presence of salinomycin by ALDEFLUOR/YO-PRO-3/ Hoechst 33342 staining based high content imaging microscopic analysis. The format is functional. In a few lines:
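SUM159 cells seeded at 3,000 cells/well in collagen-coated 96-well plates. Drug added at 6, 24 and 48 h post-seeding. Cisplatin served as positive control and 0.1% v/v DMSO as vehicle control. At 72 h post-seeding, cells were stained with ALDEFLUOR, YO-PRO-3 (1/4,000) and Hoechst 33342 (10 μg/ml) in ALDEFLUOR buffer for 30 min at 37°C, then imaged on ice by high-content microscopy, 9 fields/well. DEAB set the ALDHbr gate. YO-PRO-3⁺ fraction per subpopulation was gated against untreated cells.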

The next test has as its system MDA-MB-436. The test can be described thus: Antitumor activity against human MDA-MB-436 cells assessed as K-score by measuring ALDHbr cells by LSR2 cytometer. The format is functional. The essentials: as §1
The subject of test [16] is Breast cancer cell line. The test can be described thus: Synergistic antitumor activity against human CRCM434 negative breast cancer cells orthotopically xenografted in NSG mouse model of PDX assessed as reduction in tumor volume at 50 mg/kg, ip 5 out of 7 for 2 weeks cotreated with salinomycin. The class given is functional, organism-based. In a few lines: as §2

Structures are written as SMILES. Active and inactive are the calls of the source. The calls are words filed in the database; no cut-off is given here.

On to `Cc1sc2c(c1C)C(c1ccc(Cl)cc1)=N[C@@H](CC(=O)OC(C)(C)C)c1nnc(C)n1-2`, for which the result in the test with Breast cancer cell line [1], with SUM-159-PT [3], in the test on Breast cancer cell line [4], with SUM149PT [5], with Breast cancer cell line [6] and with Breast cancer cell line [8] was Active. Further, the result in the test with Breast cancer cell line [10], in the test with SUM-159-PT [13], with SUM-159-PT [15] and in the test with Breast cancer cell line [16] was Active. Further, the Activity was -0.15 in test [2]; 1.2% with SUM149PT [7]; 5.1% in the test with SUM149PT [11]; -0.03 in test [12]; -0.2 with SUM-159-PT [14]; -0.15 in the test with MDA-MB-436. Moreover, the “fold change (FC)” value in the test with Breast cancer cell line [9] is 2.

The values are drawn from ChEMBL document CHEMBL5712908, “A genome-wide RNAi screen reveals essential therapeutic targets of breast cancer stem cells” (2019).
